The source of these data is ChEMBL document CHEMBL1177669, “Synthesis and biological study of 3-(phenylsulfonyl)thieno[2,3-e][1,2,3]triazolo[1,5-a]pyrimidines as potent and selective serotonin 5-HT6 receptor antagonists” (Bioorg Med Chem, 2010).

Assay [1] addresses T1, 5-hydroxytryptamine receptor 6 (Homo sapiens, UniProt P50406). The assay is described as follows: Antagonist activity at human recombinant 5HT6 receptor expressed in HEK293 cells assessed as inhibition of serotonin-induced cAMP production. Format: functional, cell-based. The method in brief: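 HEK293 cells stably expressing recombinant human 5-HT6R, stimulated with serotonin. cAMP from adenylyl cyclase measured by LANCE. Compounds screened at 5 and 10 μM. IC50 determined for compounds giving more than 50% inhibition of cAMP synthesis at 5 μM.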
(In general: Cyclic AMP is a second messenger, typically raised through Gs and lowered through Gi signalling.)

Assay [2] has as its target T1, 5-hydroxytryptamine receptor 6. The assay is described as follows: Binding affinity to human recombinant 5HT6 receptor expressed in HEK293 cells by radioligand displacement assay. Format: cell-based. The gist of the method: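 Competitive radioligand binding at the 5-HT6 receptor, run by MDS Pharma Services as part of a serotonin receptor panel. IC50 and Ki values derived.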
In general terms: Displacement assays read how much labelled ligand stays bound in the presence of the test substance.

T1 sequence (P50406 whole entry): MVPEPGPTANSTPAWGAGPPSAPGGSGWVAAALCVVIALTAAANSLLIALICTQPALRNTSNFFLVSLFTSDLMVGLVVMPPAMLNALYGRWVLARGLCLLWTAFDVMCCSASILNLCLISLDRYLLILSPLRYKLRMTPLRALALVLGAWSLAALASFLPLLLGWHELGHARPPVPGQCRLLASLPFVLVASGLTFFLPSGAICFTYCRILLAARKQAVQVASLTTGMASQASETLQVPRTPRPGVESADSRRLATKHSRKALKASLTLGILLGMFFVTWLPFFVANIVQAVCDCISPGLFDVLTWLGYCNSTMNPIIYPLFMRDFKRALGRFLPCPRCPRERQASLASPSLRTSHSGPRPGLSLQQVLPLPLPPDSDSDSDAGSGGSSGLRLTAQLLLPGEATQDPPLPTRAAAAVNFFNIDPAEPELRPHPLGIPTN

As for `O=S(=O)(c1ccccc1)c1nnn2c1nc(NCc1cccs1)c1sccc12`, the IC50 – broadly, the concentration that gives 50% inhibition – in assay [1] stood at 110 nM; in assay [2] it was 3.6 nM. The Ki (in general, a dissociation constant, usually derived from enzyme kinetics or from competition with a known ligand) in assay [2] was 1.7 nM.

On to `O=S(=O)(c1ccc(Br)cc1)c1nnn2c1nc(NCc1ccc3c(c1)OCO3)c1sccc12`, for which, in assay [2], the IC50 came to 62.1 nM and the inhibition constant Ki amounted to 28.8 nM.

`CC(C)CCNc1nc2c(S(=O)(=O)c3ccc(Br)cc3)nnn2c2ccsc12`: in assay [2], the IC50 was determined as 34.3 nM and the Ki was 15.9 nM.

With `Cc1ccc(C)c(S(=O)(=O)c2nnn3c2nc(N)c2sccc23)c1`, the IC50 in assay [1] was 1220 nM; in assay [2], 99.1 nM. For the same compound, the Ki in assay [2] was determined as 46 nM.

Turning to `O=S(=O)(c1ccccc1)c1nnn2c1nc(NCc1ccco1)c1sccc12`, in assay [1], the IC50 came out at 40 nM. Besides, in assay [2], the IC50 was 6.1 nM and the Ki is 2.8 nM.

On to `O=S(=O)(c1ccccc1)c1nnn2c1nc(NCC1CCCO1)c1sccc12` (centres undefined), for which the IC50 was 63 nM in assay [1] and 17.5 nM in assay [2]. For the same compound, the Ki in assay [2] was found to be 8.1 nM.

Turning to `Cc1ccc(C)c(S(=O)(=O)c2nnn3c2nc(NC(C)C)c2sccc23)c1`, the results for the IC50 in assay [1] and in assay [2] were 350 nM and 28.3 nM, respectively.

On to `CC12CC3CC(C)(C1)CC(Nc1nc4c(S(=O)(=O)c5ccccc5)nnn4c4ccsc14)(C3)C2`, for which, in assay [2], the IC50 stood at 56.7 nM and the Ki was found to be 26.3 nM.

In the case of `O=S(=O)(c1ccccc1)c1nnn2c1nc(N1CCCC1)c1sccc12`, in assay [2], the IC50 worked out at 188 nM and the Ki was 87.5 nM.

Turning to `COc1ccccc1CNc1nc2c(S(=O)(=O)c3ccc(Cl)cc3)nnn2c2ccsc12`, the concentration for half-maximal inhibition (IC50) in assay [1] is 1150 nM.

As for `CC(Nc1nc2c(S(=O)(=O)c3cccc(Cl)c3)nnn2c2ccsc12)c1ccccc1` (centres undefined), the IC50 in assay [1] was 150 nM.

In the case of `CN(C)CCNc1nc2c(S(=O)(=O)c3ccccc3)nnn2c2ccsc12`, the IC50 in assay [2] was above 300 nM.

On to `CCc1ccc(S(=O)(=O)c2nnn3c2nc(Nc2cccc(C)c2)c2sccc23)cc1`, for which the IC50 in assay [1] turned out to be 1750 nM.

Consider `Cc1cccc(Nc2nc3c(S(=O)(=O)c4ccc(C(C)C)cc4)nnn3c3ccsc23)c1C`, for which, in assay [1], the IC50 came out at 1000 nM.

As for `O=S(=O)(c1cccc(Cl)c1)c1nnn2c1nc(NCc1ccco1)c1sccc12`, the IC50 in assay [1] is 190 nM.

For `COc1cccc(Nc2nc3c(S(=O)(=O)c4ccc(C)c(C)c4)nnn3c3ccsc23)c1`, the IC50 in assay [1] came to 860 nM.

For `Cc1ccc(Nc2nc3c(S(=O)(=O)c4cccc(Cl)c4)nnn3c3ccsc23)cc1`, the IC50 in assay [1] came to 1210 nM.

As to `O=S(=O)(c1ccc(Cl)cc1)c1nnn2c1nc(NCc1ccccc1)c1sccc12`, in assay [1], the IC50 came to 270 nM.

Consider `CC(Nc1nc2c(S(=O)(=O)c3ccc(Br)cc3)nnn2c2ccsc12)c1ccccc1` (centres undefined), for which, in assay [1], the IC50 worked out at 540 nM.

Take `CC(Nc1nc2c(S(=O)(=O)c3ccc(Cl)cc3)nnn2c2ccsc12)c1ccccc1` (centres undefined): in assay [1], the IC50 turned out to be 280 nM.

As to `COCCNc1nc2c(S(=O)(=O)c3ccc(Cl)cc3)nnn2c2ccsc12`, the IC50 in assay [1] amounted to 2170 nM.

For the compound `Cc1ccc(S(=O)(=O)c2nnn3c2nc(NC2CCCCC2)c2sccc23)cc1`, the 50% inhibitory concentration (IC50) in assay [1] was determined as 730 nM.

In the case of `O=S(=O)(c1ccccc1)c1nnn2c1nc(Nc1ccccc1)c1sccc12`, in assay [1], the IC50 was found to be 5000 nM.

Regarding `O=S(=O)(c1ccccc1)c1nnn2c1nc(NCc1ccccc1)c1sccc12`, in assay [1], the IC50 came to 59 nM.

As for `Cc1ccc(S(=O)(=O)c2nnn3c2nc(NCc2ccc(F)cc2)c2sccc23)cc1C`, in assay [1], the IC50 was 520 nM.

For the compound `Cc1ccc(S(=O)(=O)c2nnn3c2nc(NCc2cccs2)c2sccc23)cc1`, the IC50 in assay [1] was determined as 220 nM.

For the compound `CCN(Cc1ccccc1)c1nc2c(S(=O)(=O)c3ccc(Cl)cc3)nnn2c2ccsc12`, the IC50 in assay [1] was 570 nM.

As to `Cc1ccc(Nc2nc3c(S(=O)(=O)c4ccc(Br)cc4)nnn3c3ccsc23)cc1C`, the IC50 in assay [1] came to 1350 nM.

In the case of `Cc1ccc(S(=O)(=O)c2nnn3c2nc(Nc2ccc(Cl)cc2)c2sccc23)cc1C`, the half-inhibitory concentration (IC50) in assay [1] was 1430 nM.

As for `COc1ccccc1CNc1nc2c(S(=O)(=O)c3ccccc3)nnn2c2ccsc12`, the IC50 in assay [1] was found to be 290 nM.

For the compound `CCc1ccc(S(=O)(=O)c2nnn3c2nc(NCCCOC)c2sccc23)cc1`, the IC50 in assay [1] is above 5000 nM.

In the case of `O=S(=O)(c1cccc(Cl)c1)c1nnn2c1nc(NCc1ccc(F)cc1)c1sccc12`, in assay [1], the IC50 amounted to 480 nM.

As to `O=S(=O)(c1cccc(Cl)c1)c1nnn2c1nc(N1CCCCCC1)c1sccc12`, the IC50 in assay [1] was determined as 1540 nM.

For `O=S(=O)(c1cccc(Cl)c1)c1nnn2c1nc(NCC1CCCO1)c1sccc12` (centres undefined), in assay [1], the IC50 worked out at 29 nM.

On to `CCc1cccc(Nc2nc3c(S(=O)(=O)c4ccc(C)cc4)nnn3c3ccsc23)c1`, for which the IC50 in assay [1] stood at 1380 nM.

Consider `Cc1cccc(Nc2nc3c(S(=O)(=O)c4ccc(C(C)C)cc4)nnn3c3ccsc23)c1`, for which the 50% inhibitory concentration (IC50) in assay [1] turned out to be 590 nM.

Take `CN(C)CCN(C)c1nc2c(S(=O)(=O)c3cccc(Cl)c3)nnn2c2ccsc12`: in assay [1], the IC50 was found to be 580 nM.

On to `O=S(=O)(c1cccc(Cl)c1)c1nnn2c1nc(NC1CCCC1)c1sccc12`, for which the IC50 in assay [1] turned out to be 170 nM.

`CCc1ccc(S(=O)(=O)c2nnn3c2nc(NCCC(C)C)c2sccc23)cc1`: the IC50 in assay [1] was above 5000 nM.

On to `Cc1ccc(S(=O)(=O)c2nnn3c2nc(NCc2cccc(Cl)c2)c2sccc23)cc1`, for which the IC50 in assay [1] worked out at 120 nM.

For `O=S(=O)(c1ccccc1)c1nnn2c1nc(NCc1ccc(F)cc1)c1sccc12`, the concentration for half-maximal inhibition (IC50) in assay [1] turned out to be 690 nM.

For the compound `CC(C)CCNc1nc2c(S(=O)(=O)c3cccc(Cl)c3)nnn2c2ccsc12`, the IC50 in assay [1] amounted to 68 nM.

Turning to `O=S(=O)(c1cccc(Cl)c1)c1nnn2c1nc(Nc1ccc(F)cc1)c1sccc12`, the half-maximal inhibitory concentration (IC50) in assay [1] came to 2500 nM.

Consider `Cc1ccc(S(=O)(=O)c2nnn3c2nc(NC2CCCCCC2)c2sccc23)cc1`, for which the IC50 in assay [1] worked out at 790 nM.

On to `O=S(=O)(c1ccc(Br)cc1)c1nnn2c1nc(NCC1CCCO1)c1sccc12` (centres undefined), for which the IC50 in assay [1] worked out at 1620 nM.

For the compound `Cc1ccc(C)c(S(=O)(=O)c2nnn3c2nc(NC2CCCC2)c2sccc23)c1`, in assay [1], the IC50 came to 590 nM.

With `O=S(=O)(c1cccc(Cl)c1)c1nnn2c1nc(NCc1cccs1)c1sccc12`, in assay [1], the IC50 is 150 nM.

As to `O=S(=O)(c1ccc(Cl)cc1)c1nnn2c1nc(NCC1CCCO1)c1sccc12` (centres undefined), the IC50 in assay [1] was 480 nM.

Consider `Cc1ccc(C)c(S(=O)(=O)c2nnn3c2nc(N(C)Cc2ccccc2)c2sccc23)c1`, for which the IC50 in assay [1] came out at 1480 nM.

For the compound `O=S(=O)(c1ccc(Cl)cc1)c1nnn2c1nc(NCc1cccs1)c1sccc12`, in assay [1], the IC50 turned out to be 650 nM.

In the case of `CC(Nc1nc2c(S(=O)(=O)c3ccccc3)nnn2c2ccsc12)C12CC3CC(CC(C3)C1)C2` (centres undefined), in assay [2], the half-maximal inhibitory concentration (IC50) turned out to be 221 nM and the Ki was found to be 103 nM.

For the compound `Cc1ccc(C)c(S(=O)(=O)c2nnn3c2nc(N2CCC(C)CC2)c2sccc23)c1`, in assay [1], the IC50 was 1990 nM.

Take `CCN(Cc1ccccc1)c1nc2c(S(=O)(=O)c3cc(C)ccc3C)nnn2c2ccsc12`: the IC50 in assay [1] turned out to be 1100 nM.

In the case of `Cc1ccc(C)c(S(=O)(=O)c2nnn3c2nc(N2CCCCC2)c2sccc23)c1`, the half-maximal inhibitory concentration (IC50) in assay [1] was found to be 1520 nM.

As to `Cc1ccc(S(=O)(=O)c2nnn3c2nc(NC(C)Cc2ccccc2)c2sccc23)cc1C` (centres undefined), the IC50 in assay [1] stood at 680 nM.

For `COCCNc1nc2c(S(=O)(=O)c3cccc(Cl)c3)nnn2c2ccsc12`, in assay [1], the IC50 came to 110 nM.

With `CCN(Cc1ccccc1)c1nc2c(S(=O)(=O)c3ccc(Br)cc3)nnn2c2ccsc12`, the IC50 in assay [1] turned out to be 580 nM.

Take `COCCNc1nc2c(S(=O)(=O)c3ccc(C)c(C)c3)nnn2c2ccsc12`: in assay [1], the IC50 was found to be 1570 nM.

For the compound `Cc1ccc(S(=O)(=O)c2nnn3c2nc(NC2CCCC2)c2sccc23)cc1`, the IC50 in assay [1] is 2030 nM.

With `Cc1ccc(C)c(S(=O)(=O)c2nnn3c2nc(NCC2CCCO2)c2sccc23)c1` (centres undefined), the IC50 in assay [1] came out at 890 nM.
